Experimental data from ChEMBL document CHEMBL1268928, “Design and synthesis of novel pyrimidine hydroxamic acid inhibitors of histone deacetylases” (Bioorg Med Chem Lett, 2010).

Key:
HuT78 = test: cells; format: functional; conditions: Homo sapiens, HuT78, 72 h
U-937 = test: cells; format: functional; conditions: Homo sapiens, U-937, 72 h
HCT-116 [1] = test: cells; format: functional; conditions: Homo sapiens, HCT-116, 72 h
HeLa = test: cells; format: functional; conditions: Homo sapiens, 72 h
Histone deacetylase = test: Inhibition of HDAC in human HeLa cell nuclear extracts by fluorimetric assay; format: protein assay
Mus musculus [2] = test: Inhibition of HDAC in tumor tissue of human HCT116 cells xenografted CrTac:NCr-Fox1 (nu) athymic mouse assessed as increase in histone H3 acetylation at 50 mg/kg, po qd for 16 days measured 1 hr post dose by Western blot relative to untreated control; format: functional, HCT-116
Summary of the method: (§1)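 Female athymic nude mice bearing established bilateral HCT116 colon carcinoma xenografts (n = 14), dosed orally once daily for 16 days at 50 mg/kg. Tumour tissue taken after the final dose; histone H3 acetylation by Western blot with anti-acetylated H3 antibody. Band intensity by densitometry, normalised to GAPDH, and expressed as % of DMSO controls. One animal per value, n = 1–3.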

[3] = Cmax in CD1 mouse plasma at 3 mg/kg, po or 1 mg/kg, iv; format: ADME, organism-based
Summary of the method: (§2)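 Cassette PK study in CD1 mice, dosed 3 mg/kg po and 1 mg/kg iv. Cmax was measured in plasma and spleen, and oral bioavailability F was derived.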

[4] = Drug level in tumor of human HCT116 cells xenografted in CrTac:NCr-Fox1 (nu) athymic mouse at 50 mg/kg, po qd for 16 days measured after 4 hrs; format: ADME, organism-based, Neoplasm, HCT-116; parameters: dose 50 mg/kg, route oral; conditions: in vivo
Summary of the method: (§3)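 Tissue levels measured in female athymic mice bearing bilateral HCT116 xenografts after oral 50 mg/kg once daily for 16 days. Sampled at 0.5, 1 and 4 h post dose. Plasma is reported in nM; tumour and spleen in nmol/kg. The 1 h values are the mean of three samples; 0.5 and 4 h values are means of two.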

[5] = Apparent permeability of the compound by PAMPA assay; format: ADME
[6] = molecular target: Voltage-gated inwardly rectifying potassium channel KCNH2 (Homo sapiens, UniProt Q12809); test: Inhibition of human ERG channel
Voltage-gated inwardly rectifying potassium channel KCNH2, sequence (Q12809 whole entry): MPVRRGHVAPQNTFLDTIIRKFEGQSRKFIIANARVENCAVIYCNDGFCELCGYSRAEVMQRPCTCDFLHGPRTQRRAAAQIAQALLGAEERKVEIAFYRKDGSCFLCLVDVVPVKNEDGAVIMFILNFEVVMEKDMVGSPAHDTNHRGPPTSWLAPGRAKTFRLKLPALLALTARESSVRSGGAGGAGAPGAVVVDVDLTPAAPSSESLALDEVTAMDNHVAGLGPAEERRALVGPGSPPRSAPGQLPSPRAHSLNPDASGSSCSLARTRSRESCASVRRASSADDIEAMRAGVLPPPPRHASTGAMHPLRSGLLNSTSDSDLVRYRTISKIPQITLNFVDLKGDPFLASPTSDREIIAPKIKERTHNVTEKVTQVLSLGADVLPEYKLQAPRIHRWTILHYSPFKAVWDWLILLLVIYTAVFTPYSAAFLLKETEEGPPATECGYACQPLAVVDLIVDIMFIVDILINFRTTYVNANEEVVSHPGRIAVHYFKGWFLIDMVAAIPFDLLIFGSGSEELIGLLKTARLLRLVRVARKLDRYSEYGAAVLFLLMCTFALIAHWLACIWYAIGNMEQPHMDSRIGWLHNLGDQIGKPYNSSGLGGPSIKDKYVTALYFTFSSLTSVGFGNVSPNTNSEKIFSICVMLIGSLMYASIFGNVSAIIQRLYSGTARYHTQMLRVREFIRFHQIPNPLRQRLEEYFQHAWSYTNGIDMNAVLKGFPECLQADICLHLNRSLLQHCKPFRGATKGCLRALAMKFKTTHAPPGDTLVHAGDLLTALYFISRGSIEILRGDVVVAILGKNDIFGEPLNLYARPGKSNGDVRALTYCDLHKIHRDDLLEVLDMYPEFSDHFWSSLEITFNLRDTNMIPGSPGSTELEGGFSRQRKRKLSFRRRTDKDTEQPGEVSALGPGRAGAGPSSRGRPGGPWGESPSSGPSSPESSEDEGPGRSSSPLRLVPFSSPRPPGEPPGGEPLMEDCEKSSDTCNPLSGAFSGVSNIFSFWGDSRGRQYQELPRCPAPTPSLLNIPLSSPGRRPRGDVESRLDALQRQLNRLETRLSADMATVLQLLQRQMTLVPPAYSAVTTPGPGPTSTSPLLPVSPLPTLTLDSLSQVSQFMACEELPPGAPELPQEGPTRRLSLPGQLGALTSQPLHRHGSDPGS

Mus musculus [7] = test: Inhibition of HDAC in human HCT116 cells xenografted CrTac:NCr-Fox1 (nu) athymic mouse assessed as increase in histone H3 acetylation at 50 mg/kg, po qd for 16 days measured 4 hrs post dose by Western blot relative to untreated control; format: functional, HCT-116
Summary of the method: as §1

Cytochrome P450 2A6 = molecular target: T1, Cytochrome P450 2A6 (Homo sapiens, UniProt P11509); test: Inhibition of CYP2A6 at 50 uM; format: ADME
T1 sequence (P11509 whole entry): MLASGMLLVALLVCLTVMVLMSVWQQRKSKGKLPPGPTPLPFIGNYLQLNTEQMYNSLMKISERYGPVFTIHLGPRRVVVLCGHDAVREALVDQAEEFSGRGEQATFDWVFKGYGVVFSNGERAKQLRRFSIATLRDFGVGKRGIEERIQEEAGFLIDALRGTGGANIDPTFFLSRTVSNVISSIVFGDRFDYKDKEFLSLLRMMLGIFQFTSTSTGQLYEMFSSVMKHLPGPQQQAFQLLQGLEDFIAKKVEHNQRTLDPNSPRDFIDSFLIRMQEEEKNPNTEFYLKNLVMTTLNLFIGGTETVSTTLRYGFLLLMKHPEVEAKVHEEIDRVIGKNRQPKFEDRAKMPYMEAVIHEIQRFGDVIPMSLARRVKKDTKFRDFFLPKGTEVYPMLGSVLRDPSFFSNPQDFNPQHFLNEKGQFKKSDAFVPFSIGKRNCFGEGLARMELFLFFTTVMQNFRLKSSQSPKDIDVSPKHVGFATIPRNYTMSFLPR

Cytochrome P450 2D6 = Cytochrome P450 2D6 (Homo sapiens, UniProt P10635); test: Inhibition of CYP2D6 at 50 uM; format: ADME
Cytochrome P450 2D6, sequence (P10635 whole entry): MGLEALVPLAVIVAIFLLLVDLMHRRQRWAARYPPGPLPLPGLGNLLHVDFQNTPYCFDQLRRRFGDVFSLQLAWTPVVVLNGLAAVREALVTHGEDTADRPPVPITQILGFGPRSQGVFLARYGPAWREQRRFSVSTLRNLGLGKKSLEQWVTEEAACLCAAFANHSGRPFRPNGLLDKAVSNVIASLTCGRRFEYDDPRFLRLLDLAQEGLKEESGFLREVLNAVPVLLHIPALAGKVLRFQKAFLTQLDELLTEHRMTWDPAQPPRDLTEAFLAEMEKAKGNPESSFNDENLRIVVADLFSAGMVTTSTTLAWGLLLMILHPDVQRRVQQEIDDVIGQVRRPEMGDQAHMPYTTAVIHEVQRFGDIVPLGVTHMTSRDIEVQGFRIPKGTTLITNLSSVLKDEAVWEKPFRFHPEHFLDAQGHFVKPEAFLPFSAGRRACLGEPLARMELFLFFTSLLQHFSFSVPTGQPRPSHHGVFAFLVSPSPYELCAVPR

Cytochrome P450 2C19 = Cytochrome P450 2C19 (Homo sapiens, UniProt P33261); test: Inhibition of CYP2C19 at 50 uM; format: ADME
Cytochrome P450 2C19, sequence (P33261 whole entry): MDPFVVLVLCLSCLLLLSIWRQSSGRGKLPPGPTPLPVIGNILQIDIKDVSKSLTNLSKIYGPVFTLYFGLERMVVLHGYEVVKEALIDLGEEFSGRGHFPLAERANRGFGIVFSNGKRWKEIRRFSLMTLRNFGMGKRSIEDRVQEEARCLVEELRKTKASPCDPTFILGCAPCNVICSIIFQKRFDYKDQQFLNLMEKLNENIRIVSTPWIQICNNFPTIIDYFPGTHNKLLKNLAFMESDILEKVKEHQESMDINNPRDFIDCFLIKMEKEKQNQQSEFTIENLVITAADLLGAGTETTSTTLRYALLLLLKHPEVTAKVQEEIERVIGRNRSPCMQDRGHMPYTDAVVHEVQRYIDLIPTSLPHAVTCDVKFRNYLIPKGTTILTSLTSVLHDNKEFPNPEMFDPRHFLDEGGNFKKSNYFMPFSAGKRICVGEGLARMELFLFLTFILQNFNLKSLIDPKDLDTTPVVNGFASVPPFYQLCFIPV

Cytochrome P450 2C8 = molecular target: T2, Cytochrome P450 2C8 (Homo sapiens, UniProt P10632); test: Inhibition of CYP2C8 at 50 uM; format: ADME
T2 sequence (P10632 whole entry): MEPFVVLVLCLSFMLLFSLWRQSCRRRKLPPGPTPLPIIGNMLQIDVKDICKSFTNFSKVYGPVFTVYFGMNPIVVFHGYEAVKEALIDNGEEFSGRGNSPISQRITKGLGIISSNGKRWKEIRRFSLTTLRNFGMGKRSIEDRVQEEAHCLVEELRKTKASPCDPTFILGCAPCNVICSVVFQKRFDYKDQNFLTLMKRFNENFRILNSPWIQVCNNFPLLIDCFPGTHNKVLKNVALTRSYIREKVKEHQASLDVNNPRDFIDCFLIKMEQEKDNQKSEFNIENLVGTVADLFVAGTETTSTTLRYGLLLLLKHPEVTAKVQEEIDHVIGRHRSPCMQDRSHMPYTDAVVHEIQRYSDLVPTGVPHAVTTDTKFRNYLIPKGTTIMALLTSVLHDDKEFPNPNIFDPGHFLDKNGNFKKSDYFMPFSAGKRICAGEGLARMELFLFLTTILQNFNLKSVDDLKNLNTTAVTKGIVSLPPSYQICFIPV

Spleen [8] = test: Drug level in spleen of human HCT116 cells xenografted in CrTac:NCr-Fox1 (nu) athymic mouse at 50 mg/kg, po qd for 16 days measured after 0.5 hrs; format: ADME, organism-based, HCT-116; parameters: dose 50 mg/kg, route oral; conditions: in vivo
Summary of the method: as §3

[9] = Drug level in plasma of human HCT116 cells xenografted in CrTac:NCr-Fox1 (nu) athymic mouse at 50 mg/kg, po qd for 16 days measured after 1 hr; format: ADME, organism-based, HCT-116; parameters: dose 50 mg/kg, route oral; conditions: read-out: Drug uptake
Summary of the method: as §3

[10] = Drug level in tumor of human HCT116 cells xenografted in CrTac:NCr-Fox1 (nu) athymic mouse at 50 mg/kg, po qd for 16 days measured after 1 hr; format: ADME, organism-based, Neoplasm, HCT-116; parameters: dose 50 mg/kg, route oral; conditions: in vivo
Summary of the method: as §3

Cytochrome P450 3A4 = Cytochrome P450 3A4 (Homo sapiens, UniProt P08684); test: Inhibition of CYP3A4 at 50 uM; format: ADME
Cytochrome P450 3A4, sequence (P08684 whole entry): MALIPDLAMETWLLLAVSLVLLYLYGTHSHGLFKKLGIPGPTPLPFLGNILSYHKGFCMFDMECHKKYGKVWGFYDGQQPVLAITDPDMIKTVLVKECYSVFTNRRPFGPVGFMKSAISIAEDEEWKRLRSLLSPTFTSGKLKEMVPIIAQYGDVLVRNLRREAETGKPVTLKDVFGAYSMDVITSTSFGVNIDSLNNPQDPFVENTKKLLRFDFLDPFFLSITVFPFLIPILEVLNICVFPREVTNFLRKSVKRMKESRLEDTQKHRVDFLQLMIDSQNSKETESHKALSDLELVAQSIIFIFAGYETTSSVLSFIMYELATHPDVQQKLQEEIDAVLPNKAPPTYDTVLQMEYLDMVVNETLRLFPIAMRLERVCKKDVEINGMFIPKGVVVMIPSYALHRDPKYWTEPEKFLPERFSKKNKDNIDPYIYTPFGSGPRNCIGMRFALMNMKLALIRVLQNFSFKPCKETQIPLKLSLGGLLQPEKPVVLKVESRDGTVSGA

HCT-116 [11] = test: Antitumor activity against human HCT116 cells xenografted in CrTac:NCr-Fox1 (nu) athymic mouse assessed as tumor volume at 50 mg/kg, po qd for 16 days relative to untreated control; format: functional
Summary of the method: (§4)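 Female athymic mice (n = 14) bearing established bilateral HCT116 colon carcinoma xenografts; oral dosing once daily for 16 days at 50 mg/kg. Read-outs are final tumour weight and mean tumour volume, each relative to control. Body weight was monitored.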

Spleen [12] = test: Drug level in spleen of human HCT116 cells xenografted in CrTac:NCr-Fox1 (nu) athymic mouse at 50 mg/kg, po qd for 16 days measured after 1 hr; format: ADME, organism-based, HCT-116; parameters: dose 50 mg/kg, route oral; conditions: in vivo
Summary of the method: as §3

[13] = Drug level in plasma of human HCT116 cells xenografted in CrTac:NCr-Fox1 (nu) athymic mouse at 50 mg/kg, po qd for 16 days measured after 4 hrs; format: ADME, organism-based, HCT-116; parameters: dose 50 mg/kg, route oral; conditions: read-out: Drug uptake
Summary of the method: as §3

[14] = Metabolic stability in mouse liver microsomes at 10 uM after 30 mins; format: ADME, Microsome; conditions: read-out: Stability
Summary of the method: (§5)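 Compound at 10 µM incubated with human or mouse liver microsomes. Read-out is the percentage of parent remaining after 30 min.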

[15] = Metabolic stability in human liver microsomes at 10 uM after 30 mins; format: ADME, Microsome; conditions: read-out: Stability
Summary of the method: as §5

HCT-116 [16] = test: Antitumor activity against human HCT116 cells xenografted in CrTac:NCr-Fox1 (nu) athymic mouse assessed as tumor weight at 50 mg/kg, po qd for 16 days relative to untreated control; format: functional
Summary of the method: as §4

[17] = Cmax in CD1 mouse spleen at 3 mg/kg, po or 1 mg/kg, iv; format: ADME, organism-based
Summary of the method: as §2

[18] = Permeability from basolateral to apical side in human Caco-2 cells; format: ADME, cell-based; conditions: read-out: permeability
Spleen [19] = test: Drug level in spleen of human HCT116 cells xenografted in CrTac:NCr-Fox1 (nu) athymic mouse at 50 mg/kg, po qd for 16 days measured after 4 hrs; format: ADME, organism-based, HCT-116; parameters: dose 50 mg/kg, route oral; conditions: in vivo
Summary of the method: as §3

[20] = Oral bioavailability in CD1 mouse at 3 mg/kg; format: ADME, organism-based; conditions: in vivo
Summary of the method: as §2

[21] = Drug level in tumor of human HCT116 cells xenografted in CrTac:NCr-Fox1 (nu) athymic mouse at 50 mg/kg, po qd for 16 days measured after 0.5 hrs; format: ADME, organism-based, Neoplasm, HCT-116; parameters: dose 50 mg/kg, route oral; conditions: in vivo
Summary of the method: as §3

Cytochrome P450 1A2 = molecular target: T3, Cytochrome P450 1A2 (Homo sapiens, UniProt P05177); test: Inhibition of CYP1A2 at 50 uM; format: ADME
T3 sequence (P05177 whole entry): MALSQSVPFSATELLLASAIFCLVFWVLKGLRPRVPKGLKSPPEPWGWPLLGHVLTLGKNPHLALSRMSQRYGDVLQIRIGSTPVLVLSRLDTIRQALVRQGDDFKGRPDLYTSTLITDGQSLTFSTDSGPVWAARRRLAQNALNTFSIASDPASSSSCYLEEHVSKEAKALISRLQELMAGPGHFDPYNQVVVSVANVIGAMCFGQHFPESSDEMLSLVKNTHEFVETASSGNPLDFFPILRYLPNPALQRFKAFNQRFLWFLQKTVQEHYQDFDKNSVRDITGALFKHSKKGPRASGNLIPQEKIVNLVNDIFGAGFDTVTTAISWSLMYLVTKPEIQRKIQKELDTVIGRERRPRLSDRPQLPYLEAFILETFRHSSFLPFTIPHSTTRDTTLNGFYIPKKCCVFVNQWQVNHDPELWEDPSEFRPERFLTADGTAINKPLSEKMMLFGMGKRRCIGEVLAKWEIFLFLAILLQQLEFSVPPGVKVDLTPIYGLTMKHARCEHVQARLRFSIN

O=C(NO)c1cnc(N2C[C@@H]3CN(S(=O)(=O)c4ccc5ccccc5c4)C[C@@H]3C2)nc1
GI50 (HuT78): 0.3 µM
GI50 (U-937): 0.48 µM
GI50 (HCT-116 [1]): 0.74 µM
GI50 (HeLa): 1.13 µM
IC50 (Histone deacetylase): 0.064 µM

O=C(NO)c1cnc(N2C[C@H]3CN(Cc4ccc(Cl)cc4)C[C@H]3C2)nc1
GI50 (HuT78): 0.19 µM
GI50 (U-937): 0.23 µM
GI50 (HCT-116 [1]): 0.49 µM
GI50 (HeLa): 0.69 µM
IC50 (Histone deacetylase): 0.042 µM

COc1ccc(CN2C[C@@H]3CN(c4ncc(C(=O)NO)cn4)C[C@@H]3C2)cc1
GI50 (HuT78): 0.29 µM
GI50 (U-937): 0.55 µM
GI50 (HCT-116 [1]): 0.9 µM
GI50 (HeLa): 0.95 µM
IC50 (Histone deacetylase): 0.095 µM

O=C(NO)c1cnc(N2C[C@H]3CN(Cc4ccc5ccccc5c4)C[C@H]3C2)nc1
fold change (FC) (Mus musculus [2]): 2
Cmax [3]: 31 ng/mL
Drug uptake [4]: 154 nmol/kg
Papp [5]: 0.5 ×10⁻⁶ cm/s
IC50 [6]: 4.1 µM
fold change (FC) (Mus musculus [7]): 2
inhibition (INH) (Cytochrome P450 2A6): Not Active
IC50 (Cytochrome P450 2D6): 10 µM
inhibition (INH) (Cytochrome P450 2C19): Not Active
inhibition (INH) (Cytochrome P450 2C8): Not Active
Drug uptake (Spleen [8]): 620 nmol/kg
concentration at 1 h [9]: 14 nM
GI50 (HuT78): 0.079 µM
Drug uptake [10]: 215 nmol/kg
inhibition (INH) (Cytochrome P450 3A4): Not Active
GI50 (U-937): 0.072 µM
Activity (HCT-116 [11]): 28%
Drug uptake (Spleen [12]): 1260 nmol/kg
concentration at 4 h [13]: 25 nM
remaining at 0.5 h, 10 µM [14]: 45%
remaining at 0.5 h, 10 µM [15]: 72%
GI50 (HCT-116 [1]): 0.12 µM
T/C (HCT-116 [16]): 80%
Cmax [17]: 218 ng/mL
GI50 (HeLa): 0.26 µM
Papp B→A [18]: 9.4 ×10⁻⁶ cm/s
Drug uptake (Spleen [19]): 500 nmol/kg
IC50 (Histone deacetylase): 0.013 µM
bioavailability [20]: 15%
Drug uptake [21]: 80 nmol/kg
inhibition (INH) (Cytochrome P450 1A2): Not Active
